Test results: the EternaBench riboswitch data

Tested on: MS2 coat protein
Assay: apparent Kd, MS2 coat protein; higher = weaker binding; RNA-MaP array; FMN 200 µM where present
Summary of the method: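 Stalled E. coli RNA polymerase transcribed each design on Illumina sequencing-chip clusters. The clusters were titrated with SNAP-549-labelled MS2 coat protein, starting at 0.7 or 1.5 nM and doubling up to 3 µM, first without ligand and then with constant ligand, in 100 mM Tris-HCl pH 7.5, 80 mM KCl, 4 mM MgCl2, BSA, DTT, yeast tRNA and Tween-20. Green signal was normalised to red-channel RNA signal and to the control-cluster median Fmax. The apparent Kd is the median of filtered binding-curve fits made for each cluster.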

[1] = designed as: OFF switch for flavin mononucleotide, no ligand
[2] = ligand present: flavin mononucleotide, designed as: OFF switch for flavin mononucleotide
[3] = designed as: ON switch for flavin mononucleotide, no ligand
[4] = ligand present: flavin mononucleotide, designed as: ON switch for flavin mononucleotide

Row | Sequence | apparent Kd [1] [nM] | apparent Kd [2] [nM] | apparent Kd [3] [nM] | apparent Kd [4] [nM]
1 | CUUAUGUGAGGAUAUCAGUAGUGAUACGAUAGUAUUACUGCUGAGAAGGCACAUGAGGAUCACCCAUGUUCCUU | 26.1 | 51.9 | – | –
2 | CUGAGGUCAGGAUAUGCAUGGCGGGACUUGCGUCGUGGCGUGGAGAAGGGACAUGAGGAUCACCCAUGUGGAGC | 59.8 | 57 | – | –
3 | AUACCACGAGGAUAUCGUCUCUCCCACAUGAGGAUCACCCAUGUUAUCCAUGUUUCGUUUCGAGAAGGCGUGGGUU | 83.2 | 70.2 | – | –
4 | GUGUACAGAGGAUAUACAAUAGGAGUUACGAAAGUAACUUCACAUGAGGAUCACCCAUGUAGAAGGCUGUACAC | 18.1 | 37.8 | – | –
5 | CAAAACAUCUCCGUGUUUGUCGAACAUGAGGAUCACCCAUGUAGAAGGCGCUUCGCGUCGCGGAGCGAGGAUAUACGCUGGAUG | 11.4 | 86.3 | – | –
6 | GCCAGUUAUGUAGGAUAUGCGAGGCGAGCCUGAGCAGAAGGACAUGAGGAUCACCCAUGUAUUGCGGUUUGAGUUCUGAUCGCU | 23.4 | 58.6 | – | –
7 | GGUGGACAUGAGGAUCACCCAUGUGAGGAUAUCGGCUGGCUAGUGGCGGCUGGCUUCUCGAGAAGGCGCAUAGU | 49.7 | 72.5 | – | –
8 | CGGCGCUGUCGAGAGGAUAUGCGGUGAUGGACAUGAGGAUCACCCAUGUUAGCGAUAGCAUCACGGUAGAAGGCUCUACGGCUUG | – | – | 46.3 | 15.5
9 | AAGGAUCGCACAGGAUAUCAUACAUGAGGAUCACCCAUGUCAGAAAACAAAUGAGAAGGGUGCGCAUUAAUUGCUUGUGAAGAA | – | – | 17.9 | 4.65
10 | GGACAGUGUCGUUAUCCGUAGCGAACAUGAGGAUCACCCAUGUAGGAUAUGUUAUUAAACUAAUAACAGAAGGACGUUGGUCUC | 24.8 | 125 | – | –
11 | AAUGUGUCAGGAUAUUGUUAGUUUAGUUGUUUGUAUUAGUUCGAGAAGGGACAUGAGGAUCACCCAUGUUGUUA | 36.4 | 29.1 | – | –
12 | ACUUGUAAGUAGAAGGUAGUCAUUAUAUUAAUCAUGUAAACAUGAGGAUCACCCAUGUAGAGUACUAAGGAUAUACAUCGAUAG | – | 9.91 | – | –
13 | CGCGAACAGGCUAACAUGAGGAUCACCCAUGUGGACUCAUGGUAGGAUAUCGGGAAGGAGGAAACCGAGAAGGGCCGGUGAGCC | – | – | 498 | 359
14 | UUUUUGUGAGGAUAUUAGUAGUAAAUGAAUAAAAUUAUUACUGAGAAGGCACAUGAGGAUCACCCAUGUUCCUU | 15.1 | 71.8 | – | –
15 | AUUUAUGGCCAGAAGGACAUGAGGAUCACCCAUGUAGGAUAUGGACGAUUUUGCUCGGCGGUUUGUUUAGGAAGCACCGGUGAU | – | – | 21.5 | 7.6
16 | AGAGAGAGCACAGGAUAUCCGCACACAUGCAGCGGAGAAGGGUGACCUUUUUGCACAUGAGGAUCACCCAUGUCCAGCACCACG | – | – | 25.7 | 13.3
17 | GCACGGUAUGUAGGAUAUGCAUAGCAUUGCUAUGCAGAAGGACAUGAGGAUCACCCAUGUAUGUAUUCCAUACAUUUCCCGUGC | 5.73 | 5.74 | – | –
18 | GUAGCAUACCGAGGAUAUUCAGGGCAUAAAUAAACAUGAGGAUCACCCAUGUGGCGAAAGCCUAGGGAGAAGGCGGAAUGCUAC | – | – | 18.5 | 15.3
19 | AAUUGAGAGCAGGAUAUAUUCCUGAUGUAUGAAGUAGAAGGGCUCACAUGAGGAUCACCCAUGUGAUCCUGAAU | 16.1 | 18 | – | –
20 | GGACGUCACAUUAACAUGAGGAUCACCCAUGUCAAAAGACAUGAGGAUAUGGAUGCGAAACGCAUCCAGAAGGCAUGGACGUCC | – | – | 629 | 41.1
21 | AGGUCACAUGAGGAUCACCCAUGUCAGGAUAUCGUCACUGGAGCUGCGGCUCCAGUGACGAGAAGGGAUAAUUA | 45.5 | 70.5 | – | –
22 | UAAAUGUCAGGAUAUUGUUAAUUUAGUUGUUUGUAUUAGUUCGAGAAGGGACAUGAGGAUCACCCAUGUUGUUU | 28.9 | 31.1 | – | –
23 | CGGGCAAUGUCCGAGACAUGAGGAUCACCCAUGUUAGCAGCACAGGAUAUCAUGUUUUGUAAAGGUGAGAAGGGUGAUUGCAUC | – | – | 273 | 139
24 | AAGAAGUCAGGAUAUGCUGCUCGUCACUUGCGUGAUGAGUAGCAGAAGGGACAUGAGGAUCACCCAUGUAAAGC | 44 | 52.4 | – | –
25 | AAAUAAAGGACUGAGGAUAUACCACAUGAAACAUGAGGAUCACCCAUGUAAUAAUACAAAGGGUGGUAGAAGGUAGUCCACAAACA | – | – | 34.9 | 16.8
26 | ACGACGAAAGUCGAACGAUGUAGCAGAAGGACAUGAGGAUCACCCAUGUCAGCUGUGAAAACCAUGUAGGAUAUGCUACAUCGA | 38.5 | 291 | – | –
27 | AAGUUUUUACAAGGAUAUCAAUUGUUUCUAAAUUCAACAUGAGGAUCACCCAUGUAACAAUGGAGUGAGAAGGUGUGUUGGCAA | – | – | 86.8 | 141
28 | ACAUGAGGAUCACCCAUGUAGAAUGAAGAAGGUAGAUAAUUGUGUUUCACCCAUGUACAUAAAUCUAAGGAUAUUCUAAUAAUU | – | – | 12.3 | 7.35

Row | Sequence | apparent Kd [1] [nM] | apparent Kd [2] [nM] | apparent Kd [3] [nM] | apparent Kd [4] [nM]
29 | UUGUGGUGCGUAGGAUAUCAUUGAGGGUCACCCUGAGAAGGACGUGAGGACAUGAGGAUCACCCAUGUGGAUCACCCAUGUCAU | 222 | 355 | – | –
30 | AUACCUUAUGAGAAGGCGAUCAUGAAACAUGAUCGAGGAUAUCAUGUAAACAUGAGGAUCACCCAUGUAUGGGUAUUAUGGUAG | – | – | 34 | 10.5
31 | UUUUUAUUUAUAGGAUAUGGAAACAUGAGGAUCACCCAUGUAUGAUAAGAUAAAUUAUGAUGUGGCCAGAAGGAUAUUAUUUUU | – | – | 31.3 | 43.7
32 | AUAUAUAAUAAGAAGGUGCCAGCGAGAGCUGCACAUGAGGAUCACCCAUGUUGUCGGUGACGACGCAAGGAUAUUAUUAUAUAU | – | – | 56.8 | 18.5
33 | GGUCCAUUAUGAGGAUAUGGCACCUUAUUGGUGCCAGAAGGCAUGUGUAUUCACAUGAGGAUCACCCAUGUAAUAAAUUGGACC | – | – | 87.2 | 20
34 | UAUUAUUUGGAGAAGGACAUGAGGAUCACCCAUGUCGCCGGGCCCGGGAAACCGGGCCCGGCCAUGUAGGAUAUCCGGGUGGUA | 12.7 | 13.6 | – | –
35 | UGUGUGUGGCAGGAUAUGCAGGUAAUAGGACGGGUAGAAGGGUCUACAUGAGGAUCACCCAUGUGGCCGGUUGG | 16.1 | 16 | – | –
36 | GUCACACACUGCUCCGUGUCUGACAUGAGGAUCACCCAUGUGAGAAGGUAGCGUCGAAGCAACGUUAAGGAUAUCACGUGCAGU | 6.68 | 8.39 | – | –
37 | GGGUACAUCGGAGGAUAUCAUGUAAAUACAUGAGGAUCACCCAUGUCGAUGGAGACCUCGGAGAUUGAGAAGGCCGAUGUACCG | – | – | 694 | 201
38 | UUAAUGUGAGGAUAUCAGGUGUGCUAGCGUACUGGUACAUCUGAGAAGGCACAUGAGGAUCACCCAUGUUCCAG | 32.8 | 100 | – | –
39 | GAUCGUAUCCUAGGAUAUUCAUUAAAACAUGAGGAUCACCCAUGUAAAUUGGGAGAAGGAGGAUACGAUCAACAGCGAAAGCUG | – | – | 35.3 | 6.52
40 | GGUGCACGCACAGGAUAUCCGGCGGAGCUCGUCGGAGAAGGGUGACAUGAGGAUCACCCAUGUACGUGCAACCCAGUUUGAGGG | – | – | 59.6 | 28.5
41 | UGUAAGAUGCAGAAGGUGUUAGCUAGAGCUACGACAUGAGGAUCACCCAUGUACUAGAAACAGUACAAGGAUAUGCAUCUUACC | – | – | 19.6 | 6.43
42 | UGGUAAUAGGGAGGAUAUGGGAAGAUACAUGAGGAUCACCCAUGUUUAAGAAUGCCGAGAGGCAACUAGAAGGCCCUAGUACCU | – | – | 468 | 19.6
43 | CAGUACUGAGGAUAUACAUGAGGAUCACCCAUGUGUCCCUGCUAGGAAACUAGCAAUAGUAGAAGGCAGUACUG | 17.7 | 199 | – | –
44 | AAAACGGCGCAUCCCGCGCCAACUACAGAAGGCCAACAUGAGGAUCACCCAUGUACAAACUAGAUGGAGGAUAUGUAGGUUCUA | – | – | 5.18 | 4.2
45 | GAUAAGGGCGAGGAUAUGCCAUUGGCUGAGGUCGUAGAAGGUGCCACAUGAGGAUCACCCAUGUAUCAAGUACG | 34.5 | 32.4 | – | –
46 | GCACAUGAGGAUCACCCAUGUCGGGAGGAUAUCUAGGCUGGGCGAUGCUAGGGCGGCCUUUGCUUAGAGAAGGCCCAUAAAAUC | – | – | 69.1 | 32.4
47 | GGGUACAUCGGAGGAUAUCAUGUAAAUACAUGAGGAUCACCCAUGUCGAUGGAGACAUCGGAGAUUGAGAAGGGCGAUGUACCG | – | – | 647 | 75.8
48 | GUAGCUUUCCGAGGAUAUUCAUACCGGAAACGGACAUGAGGAUCACCCAUGUGGCGAAAGCCUUGGGAGAAGGCGGAAAGCUAC | – | – | 446 | 23.4
49 | AGCUGGUGACAGCAAGAAACUUCACAUGAGGAUCACCCAUGUAGAAGGCUGUACGGUUACCGUACAGAGGAUAUACAUGAAAAG | 9.49 | 26.8 | – | –
50 | GCAGCUCCUGACAUGAGGAUCACCCAUGUUCAAUUGUUGAGUCAGGAUAUAGUCUAGAAACUAGACUAGAAGGGAUAUGCUGCU | – | – | 12.3 | 10.8
51 | CGUUGUUCCGCAGGAUAUGCAUUGGAUUACAAUGCAGAAGGGCGAUAACAUGAGGAUCACCCAUGUGUGGACAAUGAGGAAGAG | – | – | 792 | 55.2
52 | AUUAUUGACGAAGGAUAUGGAUACAUGAGGAUCACCCAUGUAUAAUUUGUGUUCUUAUAUUUGAUCCAGAAGGUCGUUGUUUAU | 35.8 | 54.6 | – | –
53 | GCUUGUGAAGGAUAUACUGGCGGCGUGCGCUCGAAGCACGCACAUGAGGAUCACCCAUGUAGAAGGUCAGGCGU | 16.3 | 13.8 | – | –
54 | UCUGGUCGAGGAUAUACGUGACGUGCUUCGGCACGAGGUCUACAUGAGGAUCACCCAUGUAGAAGGCGACCAGA | 17.1 | 48 | – | –
55 | CAGCGAAAGCUGAAUCUGUAGAGAGAGGAUAUACAUCAUAAGAUGCAUACAUGAGGAUCACCCAUGUAGAAGGCUCUCUACAGU | 5.49 | 6.83 | – | –
